Reference: ChEMBL document CHEMBL3407400, “Design, synthesis and biological evaluations of chirally pure 1,2,3,4-tertrahydroisoquinoline analogs as anti-cancer agents” (Eur J Med Chem, 2015)
Activity calls are given as the source filed them. No cut-off for these calls is given here.

Key:
Tubulin = test: Inhibition of tubulin (unknown origin) polymerization by fluorescence assay; type: protein-complex assay, Homo sapiens
DU-145 [1] = test: Induction of apoptosis in human DU145 cells assessed as down regulation of Bcl2 at 0.5 uM after 48 hrs by Western blot analysis relative to control; type: functional, cell-based
DU-145 [2] = test: Induction of apoptosis in human DU145 cells assessed as late apoptotic cells at 0.5 uM after 48 hrs by annexin V FITC/PI dual staining assay (reference value: 2.47 %); type: functional
HeLa = test: Anticancer activity against human HeLa cells after 48 hrs by MTT assay; type: functional, cell-based
Outline: (§1)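 Cell lines held in DMEM or MEM with 10% FBS and antibiotic-antimycotic at 37 °C, 5% CO2. Cells seeded at 1 × 10⁴ per well in DMEM with 10% FBS and left 24 h. Compounds diluted in medium and added alongside vehicle control for 48 h. MTT (5 mg/mL) added for 4 h, formazan dissolved in DMSO, absorbance read at 570 nm.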

DU-145 [3] = test: Cell cycle arrest in human DU145 cells assessed as G0/G1 phase at 0.5 uM after 48 hrs by propidium iodide based flow cytometry (reference value: 79.15 %); type: functional
DU-145 [4] = test: Cell cycle arrest in human DU145 cells assessed as G0/G1 phase at 1 uM after 48 hrs by propidium iodide based flow cytometry (reference value: 79.15 %); type: functional
A549 = test: Anticancer activity against human A549 cells after 48 hrs by MTT assay; type: functional, cell-based; settings: A549, 48 h; outline: as §1
DU-145 [5] = test: Cell cycle arrest in human DU145 cells assessed as S phase at 0.5 uM after 48 hrs by propidium iodide based flow cytometry (reference value: 1.65 %); type: functional
DU-145 [6] = test: Induction of apoptosis in human DU145 cells assessed as activation of caspase 3 at 0.5 to 1 uM after 48 hrs by fluorometric assay relative to control; type: functional
Outline: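 DU-145 cells treated for 48 h. Fluorometric caspase-3 kit used: […] substrate added to cell lysate, 1 h at 37 °C. Fluorescence read at excitation 400 nm, emission 505 nm.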

DU-145 [7] = test: Cell cycle arrest in human DU145 cells assessed as subG1 phase at 0.5 uM after 48 hrs by propidium iodide based flow cytometry (reference value: 9.36 %); type: functional
DU-145 [8] = test: Induction of apoptosis in human DU145 cells assessed as viable cells at 0.5 uM after 48 hrs by annexin V FITC/PI dual staining assay (reference value: 96.45 %); type: functional; settings: DU-145, 48 h, read-out: Activity
DU-145 [9] = test: Induction of apoptosis in human DU145 cells assessed as early apoptotic cells at 1 uM after 48 hrs by annexin V FITC/PI dual staining assay (reference value: 0.77 %); type: functional
MCF7 = test: Anticancer activity against human MCF7 cells after 48 hrs by MTT assay; type: functional, cell-based; settings: MCF7, 48 h; outline: as §1
DU-145 [10] = test: Cell cycle arrest in human DU145 cells assessed as G2/M phase at 1 uM after 48 hrs by propidium iodide based flow cytometry (reference value: 6.75 %); type: functional
DU-145 [11] = test: Induction of apoptosis in human DU145 cells assessed as early apoptotic cells at 0.5 uM after 48 hrs by annexin V FITC/PI dual staining assay (reference value: 0.77 %); type: functional
HepG2 = test: Anticancer activity against human HepG2 cells after 48 hrs by MTT assay; type: functional, cell-based; settings: HepG2, 48 h; outline: as §1
DU-145 [12] = test: Cell cycle arrest in human DU145 cells assessed as S phase at 1 uM after 48 hrs by propidium iodide based flow cytometry (reference value: 1.65 %); type: functional
DU-145 [13] = test: Cell cycle arrest in human DU145 cells assessed as G2/M phase at 0.5 uM after 48 hrs by propidium iodide based flow cytometry (reference value: 6.75 %); type: functional
DU-145 [14] = test: Induction of apoptosis in human DU145 cells assessed as up regulation of Bax at 0.5 uM after 48 hrs by Western blot analysis relative to control; type: functional, cell-based
DU-145 [15] = test: Cell cycle arrest in human DU145 cells assessed as subG1 phase at 1 uM after 48 hrs by propidium iodide based flow cytometry (reference value: 9.36 %); type: functional
DU-145 [16] = test: Induction of apoptosis in human DU145 cells assessed as viable cells at 1 uM after 48 hrs by annexin V FITC/PI dual staining assay (reference value: 96.45 %); type: functional; settings: DU-145, 48 h, read-out: Activity
DU-145 [17] = test: Induction of apoptosis in human DU145 cells assessed as necrotic cells at 1 uM after 48 hrs by annexin V FITC/PI dual staining assay (reference value: 0.31 %); type: functional
DU-145 [18] = test: Disruption of microtubule network in human DU145 cells at 50 uM after 48 hrs by immunohistochemistry analysis; type: cell-based
DU-145 [19] = test: Induction of apoptosis in human DU145 cells assessed as DNA fragmentation at 0.5 uM after 48 hrs by agarose gel electrophoresis; type: functional, cell-based
Outline: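 DU-145 cells (1 × 10⁶) seeded, then treated 24 h later for 48 h. Lysate cleared, then digested with SDS/RNase A (2 h, 56 °C) and proteinase K (2 h, 37 °C). DNA precipitated with ammonium acetate and ice-cold ethanol, dissolved in TE. Laddering resolved on 2% agarose.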

DU-145 [20] = test: Induction of apoptosis in human DU145 cells assessed as necrotic cells at 0.5 uM after 48 hrs by annexin V FITC/PI dual staining assay (reference value: 0.31 %); type: functional
DU-145 [21] = test: Anticancer activity against human DU145 cells after 48 hrs by MTT assay; type: functional, cell-based; settings: DU-145, 48 h; outline: as §1
DU-145 [22] = test: Induction of apoptosis in human DU145 cells assessed as late apoptotic cells at 1 uM after 48 hrs by annexin V FITC/PI dual staining assay (reference value: 2.47 %); type: functional

Structure (SMILES)	IC50 (Tubulin)	Activity (DU-145 [1])	Activity (DU-145 [2])	IC50 (HeLa)	Activity (DU-145 [3])	Activity (DU-145 [4])	IC50 (A549)	Activity (DU-145 [5])	fold change (FC) (DU-145 [6])	Activity (DU-145 [7])	viability at 0.5 µM (DU-145 [8])	Activity (DU-145 [9])	IC50 (MCF7)	Activity (DU-145 [10])	Activity (DU-145 [11])	IC50 (HepG2)	Activity (DU-145 [12])	Activity (DU-145 [13])	Activity (DU-145 [14])	Activity (DU-145 [15])	also measured
Cc1ccc(S(=O)(=O)N2CC(=O)N3Cc4ccccc4[C@@H](OCc4ccccc4)[C@@H]3C2)cc1	1680 nM	Active	6.47%	3.16 µM	67.34%	46.74%	1260 nM	2.64%	3	8.22%	90.1%	4.15%	2.51 µM	44.17%	2.79%	870 nM	0.9%	17.68%	Active	5.02%	viability at 1 µM (DU-145 [16]): 65.6%; Activity (DU-145 [17]): 4.48%; Activity (DU-145 [18]): Active; Activity (DU-145 [19]): Active; Activity (DU-145 [20]): 0.63%; IC50 (DU-145 [21]): 720 nM; Activity (DU-145 [22]): 25.79%
Cc1ccc(S(=O)(=O)N2C[C@H]3[C@H](OCc4ccccc4)c4ccccc4CN3C(=O)[C@@H]2C)cc1	3550 nM	Active	4.45%	7.31 µM	68.53%	46.67%	2450 nM	2.8%	3	8.25%	92.8%	4.94%	5.49 µM	40.27%	1.88%	1700 nM	1.83%	16.96%	Active	6.74%	viability at 1 µM (DU-145 [16]): 69.2%; Activity (DU-145 [17]): 4.7%; Activity (DU-145 [18]): Active; Activity (DU-145 [19]): Active; Activity (DU-145 [20]): 0.82%; IC50 (DU-145 [21]): 1230 nM; Activity (DU-145 [22]): 21.14%
